In PubChem BioAssay AID463141 (The Scripps Research Institute Molecular Screening Center, 2010):
“And” between values parts separate entries of the source, which are not always exact repeats. Identical values can stand only once. The whole screen tested about 330,000 compounds, of which about 350 (0.11%) were called active.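 The calls were made as follows: active = activation above the mean of all tested compounds plus 3 SD (cut at about 21% in these data); inactive = the rest.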 The entries come from a sample that favours actives as a whole.

target: Caspase-3 (Homo sapiens) (UniProt P42574); test: activators of human procaspase-3 D3A mutant, primary screen, biochemical, absorbance, PC-3 D3A mutant, single concentration (AID 463141); conditions: recombinant procaspase-3 D3A, Ac-DEVD-pNA absorbance 405 nm; at 8.5 µM; stronger effect = higher value;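 also: 0% = DMSO alone and 100% = DMSO wells spiked with extra 5 µM PC-3 D3A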
Sequence (P42574 whole entry D9A/D28A/D175A): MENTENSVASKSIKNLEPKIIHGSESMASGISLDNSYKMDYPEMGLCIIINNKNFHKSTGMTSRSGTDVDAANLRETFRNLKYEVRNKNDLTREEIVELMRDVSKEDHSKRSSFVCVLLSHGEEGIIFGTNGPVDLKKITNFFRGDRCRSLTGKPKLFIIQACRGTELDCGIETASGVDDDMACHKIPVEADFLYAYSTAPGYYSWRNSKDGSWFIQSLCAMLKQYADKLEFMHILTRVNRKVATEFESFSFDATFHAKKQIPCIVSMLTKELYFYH
Procedure, shortened: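 Compound: 8.5 µM single point, 0.8% DMSO / Material: Autoprocessing-dead procaspase-3 D3A mutant enzyme / Timing: 1 h preincubation plus 2 h reaction at 25 °C / Medium: Zinc-free HEPES/NaCl buffer with 0.01% Triton X-100 at pH 7.4 / Technique: 405 nm absorbance of p-nitroaniline, reads at 0 and 120 min / Repeats: one well per compound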

activation, inactive:
COC(CCN(C)C)(c1ccccc1)c1ccccc1 -2.83%
C=CCSc1ccc(S(=O)(=O)N2CCN(C)CC2)cn1 6.46%
COC(=O)c1sc(N)c(C(=O)OC)c1COC(=O)CNS(=O)(=O)c1ccc(C)cc1 3.17%
CC(=O)c1sc(N/N=C/c2ccc(C(C)C)cc2)nc1C -6.85%
CCOC(=O)CNC(=O)CSc1ccc2nnc(-c3cccnc3)n2n1 0.59%
CN(C)c1ccc(C=NCCc2ccc(S(N)(=O)=O)cc2)cc1 8.03%
CCCN(C(=O)c1nc2nccc(C)n2n1)c1c(N)n(Cc2ccccc2)c(=O)[nH]c1=O 1.38%
CN(CC1CCCO1)S(=O)(=O)c1ccc(C(=O)Nc2ccc(F)cc2)cc1 (centres undefined) -2.76%
COc1ccc(CNC(=O)c2ccc(NS(=O)(=O)c3ccc4[nH]c(=O)[nH]c4c3)cc2)cc1OC -5.34%
Cc1ccc(S(=O)(=O)NNC(=S)NC(C)(C)C)cc1 9.08%
O=C(CCN1CCN(C/C=C/c2ccccc2)CC1)Nc1ccccc1Cl 8.05%
COc1ccc(NC(=S)N2N=CCC2c2ccccc2)cc1 (centres undefined) 11.4%
COc1cc(C(=O)NC2CCN(Cc3ccccc3)CC2)cc(Cl)c1OC(C)C 4.82%
Cn1cc(CCC(=O)NCc2ccc3c(c2)OCO3)c2ccccc21 11.3%
O=C(Nc1ccccc1-c1nnn(CC(=O)N2CCCc3ccccc32)n1)c1cccc(Cl)c1 0.94%
CCOc1ccc2c(=O)c(-c3ccc4c(c3)OCCCO4)c(C)oc2c1 -0.35%
CC1CCN(C(=S)NC2CC3CCC2C3)CC1 (centres undefined) -7.41%
Cc1cccc(C2C3=C(CCCC3=O)N=C3c4ccccc4C(=O)C32)c1 (centres undefined) -13.4%
COc1ccccc1N1CCN(C(=O)c2ccc(NC3=NC4CS(=O)(=O)CC4S3)cc2)CC1 (centres undefined) -12%
CC(=O)c1ccc(NC(=O)C(C)N(C)CC(=O)Nc2ccccc2Cl)cc1 (centres undefined) -3.65%
N#Cc1c(NCCO)ccc([N+](=O)[O-])c1NCCO 3.1%
COc1ccc(S(=O)(=O)N(CCCN2CCCC2=O)Cc2cc3c(C)ccc(C)c3[nH]c2=O)cc1 -7.13%
COC(=O)c1ccc(CNC(=O)C2CCC(=O)N(Cc3ccccn3)C2)cc1 (centres undefined) 4.62%
COC(=O)CN1C(=O)[C@H]2[C@@H](C3CC3)N3C(=O)CN(Cc4ccc(-c5ccccc5)cc4)C(=O)[C@@]3(Cc3ccccc3)[C@H]2C1=O 15.8%
COc1ccccc1CN(C)c1nnnn1-c1ccccc1 9.63%
Cc1cccc(N=Nc2c(O)[nH]c3ccc(F)cc23)c1 12.6%
COc1ccc(CSc2nc(N3CCOCC3)c3c(c2C#N)CC(C)(C)OC3)cc1 -2.72%
CC(C)C[C@H](NC(=O)[C@@H]1O[C@H]1C(=O)O)C(=O)NCCCCN=C(N)N 2.62%
CC(C)C(=O)N1CCN(c2nc(-c3ccccc3)c3c(c2C#N)CC(C)(C)OC3)CC1 5.16%
Cc1cc(F)ccc1S(=O)(=O)Nc1ccc(C(=O)N(C)Cc2ccco2)cc1 12.5%
CC(C)C[C@H](NC(=O)C1CC(=O)N(c2ccc3c(c2)OCCO3)C1)C(=O)NC1CCCC1 (some centres undefined) 0.18%
NC(=O)C1CC=CCC1C(=O)OCC(Cl)=C(Cl)Cl (centres undefined) -0.01%
COc1ccc(C2CC(c3cccs3)=NN2c2ccc(F)cc2)cc1OC (centres undefined) -19.4%
CCn1c(SCC(=O)Nc2ccc(C)cc2)nc2nc3c(cc2c1=O)CCCC3 3.79%
COc1ccc2c(c1)c(=O)c(C(=O)c1ccc(Cl)cc1)cn2CC(=O)Nc1ccc(F)cc1 2.32%
CCCCNc1nc2ccccc2nc1NS(=O)(=O)c1cccs1 10.7%
COc1ccc(CN2CCC(c3nc4ccc(Cl)cc4[nH]3)CC2)cc1 -3.22%
COc1ccccc1N=C(C)C1=C(O)COC1=O -3.88%
Cc1cc(C)c2c(-n3cccc3)c(C(=O)NNS(=O)(=O)c3ccc(F)cc3)sc2n1 -8.55%
O=C(c1ccc(N2CCOCC2)c([N+](=O)[O-])c1)N1CCN(S(=O)(=O)c2cccs2)CC1 -3.64%
CCOc1ccccc1NC(=O)C1CCCN(S(=O)(=O)c2ccccc2)C1 (centres undefined) 2.37%
Cc1c(S(=O)(=O)N2CC(C)CC(C)C2)c(=O)n(C)c(=O)n1C (centres undefined) -6.15%
C=CCn1c(SCc2nnc(-c3ccccc3)o2)nnc1C(O)c1ccccc1 (centres undefined) -1.35%
CC(=O)c1ccc(N=C2SCCCN2C(=O)C2CCCCC2)cc1 8.2%
CC(=O)Oc1ccccc1C1=NN(C(C)=O)C(c2ccccc2)C1 (centres undefined) 1.13%
COc1ccc(C)cc1Nc1nc(C)nc2c1oc1ccccc12 4.37%
CCC(C)N1CC(=O)N2Cc3[nH]c4ccccc4c3C[C@H]2C1=O (some centres undefined) 0.63%
COc1ccc(NS(=O)(=O)c2ccc(C)c(C(=O)N(C)Cc3ccc(OC)cc3OC)c2)cc1 10.5%
CC(=O)N1Cc2ccccc2CC1C(=O)O (centres undefined) 2.69%
CN1CCCN(C(=O)C2CCCCC2)CC1 5.38%
COC(=O)c1cc(NC(=O)CN2CCC(C(N)=O)(N3CCCCC3)CC2)cc(C(=O)OC)c1 12.7%
CCCc1nc2c(C)cc(-c3nc4ccccc4n3C)cc2n1Cc1ccc(-c2ccccc2C(=O)O)cc1 5.04%
COc1ccccc1N1CCN(C(=O)c2cn(-c3ccccc3)nc2-c2cccnc2)CC1 -2.98%
O=C(COC(=O)C1CC2CCCC(C1)C2=O)NC(=O)c1ccccc1 (centres undefined) -4.78%
CCOc1ccc2c(c1)cc(CN(C(=O)CC)C1CCCCC1)c1nnnn12 0.4%
COC(=O)[C@]1(S(=O)(=O)c2ccccc2)C[C@@H]2ON=C(c3ccc(OC)cc3)[C@@H]2C1 -6.69%
COc1ccccc1C(=O)N1CCN=C1SCc1cccnc1 -6.62%
CCc1ccc2oc(-c3ccc(N)cc3)nc2c1 5.03%
COCCn1c(SCC(=O)Nc2nc(C)cs2)nnc1C(C)C 2.76%
CN1CC(=O)N=C1N 6.53% and -3.63%
CCCN1C2=C(C(=O)CCC2)C(c2ccc(O)c(Br)c2)C2=C1CCCC2=O -10.1%
CCOC(=O)C1=CN(Cc2ccc(Br)cc2)S(=O)(=O)NC1C (centres undefined) -3.39%
CN(CCc1ccccn1)C(=O)c1ccc(OC2CCN(CCc3ccccc3)CC2)cc1 -3.49%
COc1ccccc1N1CCN(C(=O)c2ccc(S(=O)(=O)N3CCCCC3)cc2)CC1 -4.47%
CCC(=O)Nc1c(C)n[nH]c1C -3.68%
COCc1c(C(=O)N/N=C\c2cccnc2)nnn1-c1nonc1N 0.8%
O=C(NCc1ccccc1)[C@@H]1CSC2c3ccccc3C(=O)N21 (some centres undefined) 5.1%
O=C(CSC1=NS(=O)(=O)c2cc(F)ccc2N1)Nc1ccccc1F -6.67%
COc1ccc(OC)c(Nc2nc3ccccc3n3cnnc23)c1 -2.95%
FC(F)(F)c1cccc(-c2nc(COc3ccc(Cl)cc3Cl)no2)c1 -1.22%
C=CCNC(=O)C1CC2c3ccccc3C1c1ccccc12 (centres undefined) 5.82%
CC(=O)Nc1ccc(NC(=O)C(C)OC(=O)c2ccccc2C(=O)c2ccc(Cl)c([N+](=O)[O-])c2)cc1 (centres undefined) -0.74%
O=C1c2ccccc2C(O)N1Cc1ccccc1Cl (centres undefined) -2.13%
COc1ccc(OC)c(/C=N/NC(=O)c2ccc[n+](CC(=O)c3ccccc3)c2)c1 -2.7%
COc1ccc(/C=N/Nc2nc(-c3ccc(C)cc3)c(C#N)c(=O)[nH]2)cc1 8.75%
O=C(CC(NC(=O)c1ccccc1)c1ccccc1)Nc1ccc(F)c(F)c1 (centres undefined) 5.87%
CSc1nsc(SC)c1NC(=O)OC1CCCCC1 -22.8%
CSc1ccc(/C=C/C(=O)NC23CC4CC(CC(C4)C2)C3)cc1 2.05%
O=C(Nc1cccc2ccccc12)c1onc2c1CCCC2 2.73%
Cn1cnc([N+](=O)[O-])c1Sc1n[nH]c(N)n1 6.6%
NC[C@H](Cc1ccccc1)NCCc1cc(C(F)(F)F)cc(C(F)(F)F)c1 -5.68%
Cc1ccc(C)c(NC(=O)COC(=O)c2nn(C)c(=O)c3ccccc23)c1 14.6%
CCOc1ccccc1CN1CCN(C2CCC2)CC1CCO (centres undefined) 8.07%
Cn1nc([N+](=O)[O-])nc1Sc1ccc(C(C)(C)C)cc1 -0.3%
COc1ccc2nc(NC(=O)NC3CCCCC3)sc2c1 -1.14%
CCCN1CCN(C(=O)CCCNC(=O)c2ccc(Cl)cc2)CC1 -2.14%
c1ccc2cc(CCCc3cc4ccccc4cn3)ncc2c1 -5.39%
Cc1ccc(C(=O)CN2C(=O)NC3(CCc4ccccc43)C2=O)c(C)c1 (centres undefined) 6%

activation, active:
CN1CCN(CCCNC(=O)c2ccc(/C=C3\Oc4ccccc4N(Cc4ccc(Cl)cc4)C3=O)cc2)CC1 38.4%
O=C(CCNS(=O)(=O)c1ccccc1C(F)(F)F)NCc1ccc2c(c1)OCO2 32.1%
COc1ccc(CCNC(=O)COC(=O)c2ccc[nH]c2=O)cc1 23.9%
COC(=O)Cc1cc(=O)oc2c(C)c(O)ccc12 22.9%
CCOc1ccc2nc(NCCNS(=O)(=O)c3ccccc3)c(C#N)cc2c1 27.3%
Oc1ccccc1C1=NN(c2ccccc2)C(c2ccccc2)C1 (centres undefined) 32.8%
